The record followed here is article PMC9070660 (RSC Advances, 2019).

One assay relates to SKOV3 cells. Briefly: MTT cell viability assay, SKOV3. It is filed as cell-based, human. The gist of the method: (§1)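 Culture: SKOV3 in RPMI-1640 with 10% FBS and penicillin-streptomycin at 37 °C, 5% CO2; OVCAR3 and IOSE80 in DMEM. Cells seeded at 1 × 10^4 per well, grown 24 h, then exposed to a range of test compound concentrations for 48 h. MTT (2 mg mL−1 stock) added, […]; formazan dissolved in DMSO; A490 read. IC50 calculated; SI = IC50 IOSE80/IC50 cancer line; three separate experiments.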

In the next assay the test system is IOSE80 cells. Briefly: MTT cell viability assay, normal ovarian epithelial cells IOSE80. The assay is classed as cell-based. The note with it: Homo sapiens, IOSE80, 48 h, read-out: IC50 (cell viability) IOSE80. The gist of the method:
as §1

Another assay relates to OVCAR3 cells. Briefly: MTT cell viability assay, OVCAR3. It is filed as cell-based, human. The gist of the method:
as §1

SMILES strings stand for the structures.

Regarding `CC(=O)O[C@H]1C(=O)[C@@]2(C)[C@H]([C@H](OC(=O)c3ccccc3)[C@]3(O)C[C@H](OC(=O)[C@H](O)[C@@H](NC(=O)c4ccccc4)c4ccccc4)C(C)=C1C3(C)C)[C@]1(OC(C)=O)CO[C@@H]1C[C@@H]2O` [Paclitaxel], the IC50 was 430 ± 30 nM in the assay with SKOV3 cells (Homo sapiens, SK-OV-3, 48 h, read-out: IC50 (cell viability) SKOV3); 1700 ± 100 nM in the assay with IOSE80 cells; 380 ± 40 nM in the assay on OVCAR3 cells (Homo sapiens, OVCAR-3, 48 h, read-out: IC50 (cell viability) OVCAR3). Besides, the “SI (selectivity index) SKOV3” value in the assay with SKOV3 cells (IC50 IOSE80 cell line/IC50 SKOV3) is reported as 4.0. Also, the “SI (selectivity index) OVCAR3” value in the assay on OVCAR3 cells (IC50 IOSE80 cell line/IC50 OVCAR3) was found to be 4.5.
